Activity calls are given as the source filed them. The calls are words filed in the database; no cut-off is given here.
What was measured:
[1] = Displacement of [3H]-QNB from Wistar rat brain membrane mAChR incubated for 30 mins by radioligand competitive binding assay; type: cell membranes
Method in brief: (§1)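 Female Wistar rat cortex membranes (30 μg protein) in tris-HCl with 6 mM MgCl₂, 200 pM [³H]QNB (Kd 40 pM), ligands from 1 or 10 nM to 300 μM; 30 min at 37 °C equilibrium. Filtration through GF/C filters, scintillation counting. Nonspecific binding defined with 2 μM atropine. One-site competitive fits gave IC50 and Ki; n = 4 per isomer, n = 2 for reference.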

[2] = Displacement of [3H]-QNB from Wistar rat brain membrane mAChR assessed as inhibition constant incubated for 30 mins by radioligand competitive binding assay; type: cell membranes; method in brief: as §1
[3] = Thermal stability of the compound assessed as half life; type: physicochemical
[4] = molecular target: T1, Muscarinic acetylcholine receptor M1 (Homo sapiens) (UniProt P11229); test: Antagonist activity at human M1 mAChR receptor expressed in HEK cells assessed as reduction in total cell response at 100 uM by real-time calcium imaging method relative to control; type: functional, cell-based; design: scale not given: the % may be the effect or the level left
T1 sequence (whole entry): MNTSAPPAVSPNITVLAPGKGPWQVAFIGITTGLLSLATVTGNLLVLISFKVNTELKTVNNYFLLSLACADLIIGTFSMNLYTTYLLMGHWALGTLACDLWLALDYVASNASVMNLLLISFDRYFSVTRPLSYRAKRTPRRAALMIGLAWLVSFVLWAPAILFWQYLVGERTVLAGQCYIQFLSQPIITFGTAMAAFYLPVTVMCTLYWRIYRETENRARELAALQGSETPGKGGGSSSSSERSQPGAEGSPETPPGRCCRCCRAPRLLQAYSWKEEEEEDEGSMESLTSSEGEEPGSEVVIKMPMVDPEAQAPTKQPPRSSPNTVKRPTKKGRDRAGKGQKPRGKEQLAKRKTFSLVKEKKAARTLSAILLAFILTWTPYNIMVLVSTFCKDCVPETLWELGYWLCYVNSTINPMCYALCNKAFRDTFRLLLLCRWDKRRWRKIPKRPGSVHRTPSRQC
Method in brief: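 tsA201 cells transiently transfected with human M1 (± R-GECO1), used 48–72 h post-transfection. OGB-1 AM loading at 10 μM final, 30 min, 37 °C; HEPES bath pH 7.4 with 2 mM CaCl₂. Test at 100 μM against 0.5 μM ACh; cis formed by 2 min 365 nm pre-illumination or continuous 460 nm light. Responses normalized to 0.5 μM ACh maximum; Wilcoxon signed rank test.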

Cardiac atrium = test: Anticholinergic activity in isolated CD1 mouse CCh-induced bradycardia atrium assessed as recovery of CCh-indued contraction frequency at 100 uM; type: functional, tissue-based
Method in brief: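 Right atria from CD1 male mice, 10–12 weeks, in carbogenated Krebs, pH 7.4, under 0.2 g tension. Isometric recording of spontaneous contractions after 5–10 min equilibration. Bradycardia induced with CCh 10⁻⁶ M; test compound then added and beats/min measured.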

[5] = molecular target: Muscarinic acetylcholine receptor M2 (human) (UniProt P08172); test: Displacement of [3H]AF-DX384 from human recombinant M2 receptor expressed in CHO cells by topcount scintillation counter method
[6] = molecular target: T2, Muscarinic acetylcholine receptor M1 (Homo sapiens, UniProt P11229); test: Displacement of [3H]-pirenzepine from human recombinant M1 receptor expressed in CHO cells incubated for 60 mins by topcount scintillation counter method; type: cell-based
T2 sequence (P11229 whole entry): T1 sequence (whole entry)
Method in brief: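 Membranes from CHO cells with human M1 (45 μg protein), 2 nM [³H]pirenzepine (Kd 13 nM), 60 min at 22 °C. Nonspecific binding with 1 μM atropine. GF/B filtration, scintillation counting. Tested at 1, 10 and 100 μM after 30 min 365 nm irradiation of DMSO stock; % inhibition, duplicate.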

Row | IC50 [1] [µM] | Ki [2] [µM] | half-life [3] [h] | Activity [4] [%] | Activity ([4]; filed as antagonist) [%] | IC50 [6] [µM] | SMILES | Activity (Cardiac atrium) | IC50 [5] [µM]
1 | 38 | 6.4 | 1.18 | – | – | – | CN1CCN(CC(=O)Nc2ccccc2/N=N/c2cccnc2)CC1.Cl.Cl | – | –
2 | 32 | 5.3 | – | 14 | – | – | CN1CCN(CC(=O)Nc2ccccc2/N=N\c2ccc(N(C)C)cc2)CC1 | – | –
3 | 9.9 | 1.7 | 3.03 | – | 64 | – | CN1CCN(CC(=O)Nc2ccccc2/N=N/c2ccccc2)CC1.Cl.Cl | – | –
4 | – | – | – | – | – | – | CN1CCN(CC(=O)N2c3ccccc3C(=O)Nc3cccnc32)CC1 | Active | –
5 | 9.2 | 1.5 | 3.03 | – | 73 | 1.9 | CN1CCN(CC(=O)Nc2ccccc2/N=N\c2ccccc2)CC1.Cl.Cl | Active | 28
6 | 42 | 7 | 1.18 | – | – | – | CN1CCN(CC(=O)Nc2ccccc2/N=N\c2cccnc2)CC1.Cl.Cl | – | –
7 | 33 | 5.3 | – | – | – | – | CN1CCN(CC(=O)Nc2ccccc2/N=N/c2ccc(N(C)C)cc2)CC1 | – | –

From ChEMBL document CHEMBL5149993, “Rational Design of Photochromic Analogues of Tricyclic Drugs” (J Med Chem, 2021)
